Data: ChEMBL document CHEMBL4513216, “Probing the Open Global Health Chemical Diversity Library for Multistage-Active Starting Points for Next-Generation Antimalarials” (ACS Infect Dis, 2020)

Assay: Toxicity liver stage against HepG2, at 10uM
Assay type: cell-based
Set-up: test concentration 10 uM, cell line HepG2-A16-CD81EGFP
Conditions: human, HepG2-A16-CD81EGFP cells; read-out: INHIBITION
In short: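 Uninfected HepG2-A16-CD81EGFP cells, 3 × 10^3 per well, 1536-well, plated on prespotted compound at 10 μM final, parasite-free screening media added to match infected plates; puromycin 10 μM positive, DMSO 0.5% negative; run in parallel with 48 h PbLuc assay at 37 °C, 5% CO2; viability by CellTiter-Glo luminescence, normalized to controls.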

Row | SMILES | cytotoxicity at 10 µM [%]
1 | Cc1nn(C)cc1-c1ccnc(N(C)Cc2ccc(F)cc2)n1 | -3.85
2 | CS(=O)(=O)c1nccn1Cc1ccc(C(N)=O)cc1 | 6.77
3 | CN(Cc1ccco1)C(=O)[C@@]12CNC[C@@H]1CN(C1CCCC1)C2 | 3.75
4 | CCc1nc(-c2ccnc(N3CCNCC3)n2)no1 | 11.9
5 | O=C(C1CCOC1)N1CCC2(CC1)CN(c1ncccn1)CCO2 (stereo unspecified) | -73.2
6 | Cc1cccc(CN2CCCC2c2cccc(CCC(=O)O)n2)c1 (stereo unspecified) | -12.6
7 | Cc1cnc(C(=O)NCC(c2ccc(C)o2)N2CCOCC2)cn1 (stereo unspecified) | -7.2
8 | Cc1cc(C)c2c(NC(C)c3nncn3C3CCCC3)ncnc2n1 (stereo unspecified) | 5.01
9 | CN(C)CCN1CCC(CNCc2c[nH]nc2C(C)(C)C)CC1 | -3.21
10 | NC(=O)COCCNC(=O)Nc1sc2ccccc2c1Cl | 8.81
11 | CCc1cccc(N2CCC(NC(=O)CCNC(N)=O)CC2)c1 | -12.5
12 | O=S(=O)(c1cc(F)ccc1F)N1CCCC1c1ccco1 (stereo unspecified) | 11.2
13 | Cc1ncsc1C(=O)NCCSCc1cccs1 | -2.11
14 | CCOC(=O)c1c(NC(=O)CN2CCN(C(C)=O)CC2)sc2c1CCC2 | -5.33
15 | Cc1cccc(-n2nnnc2C(C)(C)Nc2ccccc2C)c1 | 8
16 | COc1ccccc1CC(=O)N1CCCC1Cn1nc(C)cc1C (stereo unspecified) | -9.37
17 | Cc1cc(C2CCCN(C(=O)COc3cc(C)on3)C2)n[nH]1 (stereo unspecified) | -3.87
18 | Cc1c(C2N3CC4(C)CN2CC(C)(C3)C4=O)[nH]c(=O)[nH]c1=O (stereo unspecified) | 6.57
19 | Cc1c2ncn(CC(=O)N(C)C)c(=O)c2nn1C | -2.56
20 | Cc1cccc2c1cnn2CCCNC(=O)c1ccnn1C | 13.4
21 | CCc1nc(CN2CCCN(C(=O)C3CCC3)CC2)cs1 | 5.41
22 | CCc1ccc(C(=O)NC[C@H]2CCCN2C(=O)c2ccc(CC)o2)o1 | -5.54
23 | CCc1ncc(C(=O)NCCNc2ncnc3sccc23)s1 | 49.6

Row | SMILES | cytotoxicity at 10 µM [%]
24 | CN(c1cccc(C#N)c1)S(=O)(=O)c1cc(C(=O)O)ccc1Cl | -5.94
25 | O=c1[nH]c(CN2CCOC(Cn3cccn3)C2)nc2ccccc12 (stereo unspecified) | -2.32
26 | CS(=O)(=O)N1CC(c2ncn3ccccc23)C1 | 5.6
27 | c1cnc(N2CCCC3(CCN(Cc4ccsc4)C3)C2)nc1 (stereo unspecified) | -83.2
28 | O=C(Cn1ccc(=O)cc1)NCc1ccc2sccc2c1 | 0.592
29 | CC(C)Oc1ccc(CNC(=O)NCC(C)(C)C(N)=O)cc1F | -24.8
30 | NC(=O)C1CCN(Cc2csc(-c3ncccn3)n2)CC1 | -6.04
31 | CCS(=O)(=O)N1Cc2nccn2CC(Cn2nc(C)nc2C)C1 (stereo unspecified) | -2.34
32 | CS(=O)(=O)CC(=O)N1C[C@H]2CCC[C@@]2(COCc2ccncc2)C1 | -101
33 | Cn1nc2c(cc1=O)CN(Cc1nc(-c3ccccn3)no1)CC2 | -3.51
34 | COc1ccccc1N1CCC(CNCc2c(C)nn(C)c2OC)C1 (stereo unspecified) | 5.28
35 | c1ccc(-c2nc3c(c(NCCc4c[nH]cn4)n2)CCNC3)cc1 | -123
36 | COc1ccc(CNC2CCCc3nc(N(C)C)ncc32)c(OC)c1 (stereo unspecified) | 1.42
37 | COCCCNC(=O)Nc1c(C)cccc1C(C)C | 2.66
38 | COC(=O)c1ccc(S(=O)(=O)N2CCCn3ncnc32)s1 | 19.8
39 | Cc1nc(CN2CCc3ncnc(-c4ccncc4)c3CC2)cs1 | -70
40 | CC(C)N(C)Cc1n[nH]c2c1CCN(C(=O)c1cc[nH]n1)C2 | -134
41 | CC1(C)Cc2ccc(C(=O)NC3CCS(=O)(=O)C3)c(O)c2O1 (stereo unspecified) | 0.329
42 | Cc1nn(C)c(C)c1C1CCCN1Cc1nc(C2CC2)no1 (stereo unspecified) | -6.68
43 | COc1ncnc2c1CCN(Cc1nccs1)CC2 | 8.73
44 | Cc1cnc(CNS(=O)(=O)CCC2CCCO2)o1 (stereo unspecified) | 9.84
45 | CN(C)C(=O)CN1CCC2(CC1)CC(=O)c1ccc3ccccc3c1O2 | 6.17
46 | COCC1CC2(CCN(Cc3cccc(C#N)c3)CC2)CN1C(C)C (stereo unspecified) | 0.866

Row | SMILES | cytotoxicity at 10 µM [%]
47 | Cc1noc(C)c1-c1cccc(C2CN(CC(=O)N(C)C)CCO2)n1 (stereo unspecified) | 0.025
48 | Cc1ccc(NC(=O)C(C)n2ccc(C(F)(F)F)n2)nc1 (stereo unspecified) | 9.6
49 | COCc1cncc2c1CCN(Cc1cnn(C)c1)C2 | -0.287
50 | O=C(NCCN1CCCCC1)c1nc2ccccc2c(=O)[nH]1 | 10.5
51 | COCC1CC2(CCN(CC3CC3)CC2)CN1Cc1csc(C)n1 (stereo unspecified) | 4.26
52 | Cn1ccc(-c2cc(C(=O)N3CCCCC3)c3ccccn23)n1 | -45.7
53 | CCc1noc(C2CCCCN2C(=O)c2sccc2C)n1 (stereo unspecified) | 10.3
54 | CN(C)C(=O)c1csc(-c2ccoc2)n1 | -1.13
55 | Cn1cc(CN2CC[C@H]3O[C@H](C(=O)NCc4ccco4)CC[C@H]32)cn1 | -1.85
56 | CN(C)c1ccccc1C(=O)N1CCCC(c2ccc(C(=O)O)cc2)C1 (stereo unspecified) | 16.2
57 | COc1ccccc1COCC(O)CN1CCC(c2ccn[nH]2)CC1 (stereo unspecified) | -2.54
58 | CC(C)(C)c1ncc(CNc2ccn(CCc3ccncc3)n2)s1 | 26.1
59 | Cc1ccccc1-c1cccc(CN2C[C@H]3C(=O)NC[C@@]3(C(=O)O)C2)c1 | -0.147
60 | COc1ccc(OC)c(C(=O)N(C)Cc2nnc3ccccn23)c1 | -0.972
61 | CN(C)c1nccc(C2CCN(c3ncccn3)CC2)n1 | 0.59
62 | CN(CC(=O)N1CCCCC1Cn1cccn1)Cc1ccccc1 (stereo unspecified) | -3.99
63 | O=C(N[C@@H]1CCN(c2ncc(Cl)cc2Cl)C[C@H]1O)c1cnccn1 | -8.92
64 | COCCN(CCOC)C(=O)c1ccoc1C | 6.72
65 | CN1CCN(C(=O)c2cc3occc3n2Cc2ccccc2F)CC1 | 1.14
66 | CC(C)c1ccc(OCn2ccc(C(=O)N3CCCC3)n2)cc1 | 12.7
67 | CC1=N[C@@]2(CC[C@@H]3CN(C(=O)NCc4cccc(F)c4)C[C@@H]32)C(=O)N1 | -73.4
68 | CCn1cnnc1CCNC(=O)C(C)(C)c1cccc(Cl)c1 | 7.76
69 | Cc1cc(N2CCC(O)CC2)nc(C2CCCN2C)n1 (stereo unspecified) | -1.89

Row | SMILES | cytotoxicity at 10 µM [%]
70 | O=C(NCc1ccco1)[C@H]1C[C@H]2OCC[C@H]2N(C(=O)c2ccco2)C1 | 2.79
71 | Cn1cnc(C(=O)N2CC3(CCN(S(=O)(=O)c4ccccc4)C3)C2)c1 | 3.8
72 | Cc1ccnc2c1NC(=O)CN2C(=O)CCC(F)(F)F | -15
73 | COc1cccc2c(=O)n(Cc3cccnc3)cnc12 | -7.85
74 | CCC(c1ccccc1)c1nn2c(CN(CC)CC)nnc2s1 (stereo unspecified) | 7.79
75 | CCN(CC)S(=O)(=O)NC1CCN(c2ccc(OC)cc2)CC1 | 3.38
76 | Cc1noc(C)c1CN1CC[C@H](OCC2CC2)[C@@H](Cc2ccccc2)C1 | -65.8
77 | O=C(c1ccoc1)N1CC[C@H]2C[C@@H](c3nnc(C4CC4)o3)O[C@@H]2C1 | -101
78 | CNC(=O)c1n[nH]c2c1C(c1cccc3c1OC(C)(C)C3)CC(=O)N2 (stereo unspecified) | 0.0642
79 | CC(C)n1ccc(-c2cc(C(=O)NC3CC3)c3ccccn23)n1 | -5.4
80 | CCC(CO)NCc1ccc(-c2ccc(Cl)cc2)o1 (stereo unspecified) | 5.24
81 | Cc1ccc(-c2n[nH]cc2CNCC2CCN(CC(F)(F)F)C2)o1 (stereo unspecified) | 6.99
82 | Cc1cc(CN2CCN(C(=O)NCc3c(C)noc3C)CC2)on1 | 0.386
83 | Cc1noc(C)c1C1CCCN1CCC(=O)N1CCc2ccccc2C1 (stereo unspecified) | 2.39
84 | CC(C)c1nnc2n1CCN(Cc1cccc3c1OCCO3)C2 | -1.26
85 | CC(=O)NCCNC(=O)CN1CCOC(Cn2cc(C)cn2)C1 (stereo unspecified) | -4.44
86 | c1cc2cc[nH]c2c(CC2CN(Cc3cscn3)C2)n1 | 13.8
87 | CC(C)C(=O)N1CCC(C2C(=O)Nc3ccccc32)CC1 (stereo unspecified) | -1.54
88 | Cc1nnc(CN2CCC3(CCC(=O)N(C4CCC(O)CC4)C3)CC2)o1 (stereo unspecified) | -8.23
89 | COc1cc(C)ccc1OCC(=O)Nc1ccnc(OCCN(C)C)c1 | -5.18
90 | CCO[C@@H]1CO[C@@]2(CCCN(S(=O)(=O)c3cccnc3)C2)C1 | -0.156
91 | COC(=O)c1c(Cl)c(C)nc2onc(C)c12 | -0.895
92 | Cc1nn2c(nc1=O)-c1ccccc1NC2C(=O)O (stereo unspecified) | 5.32

Row | SMILES | cytotoxicity at 10 µM [%]
93 | CCc1oc(C(=O)NCCSc2ncn[nH]2)cc1CN1CCCC1 | -5.25
94 | CC(C)c1noc(CCCC(=O)NCCOc2ccccc2)n1 | 1.03
95 | CN(Cc1coc(-c2ccccc2)n1)C1CCCN(c2cccnn2)C1 (stereo unspecified) | -14
96 | CNc1nccnc1C1CN(C(=O)c2c[nH]cn2)CCO1 (stereo unspecified) | 3.4
97 | Cn1cnc(-c2nc(C(=O)NCCN3CCCC3)c3ccccn23)c1 | -109
98 | CCOC(=O)c1nc(CC(=O)Nc2ccccc2)no1 | 6.96
99 | Cc1cc(NCCC(=O)NC2CCCCC2)nc(-c2ccncc2)n1 | -5.37
100 | CC1(C)CN(CC(F)(F)F)CCN1CC(=O)NC1CCCC1 | 10.4
101 | COc1ccc(CNC(=O)N2CCc3sccc3C2)cc1O | 7.57
102 | Brc1ccc(NCc2ccc(Cn3ccnc3)cc2)nc1 | 21.8
103 | CC(C)C(=O)N1CC[C@H]2N(C)CC[C@@]2(C(=O)N2CCOCC2)CC1 | -0.449
104 | O=C(NCc1nc[nH]n1)c1cc(COc2cccc(C(F)(F)F)c2)[nH]n1 | -3.26
105 | CCCc1cc(C(=O)N2CCC3(CC2)CN(CCN(C)C)C(=O)O3)no1 | 14.1
106 | CCn1cnnc1CNC(=O)N1CCC(C)CC1 | 2.64
107 | O=C(c1cc(=O)n(-c2ccccc2)[nH]1)N1CCCC(c2ccn[nH]2)C1 (stereo unspecified) | -2.21
108 | Cn1cnc2c(-c3cccnc3)nc(C3CCNCC3)cc21 | -99.9
109 | c1cnc(N2CCCC(NCc3ccc(-n4ccnc4)cc3)C2)nc1 (stereo unspecified) | -7.55
110 | CN(C)CC(=O)N1CCOC2(CCCN(c3ncccc3F)C2)C1 (stereo unspecified) | -9.84
111 | Cc1cccnc1Nc1nccc(C2CN(CC(N)=O)C2)n1 | -34.3
